Results published in ChEMBL document CHEMBL4610089, “Bulbimidazoles A-C, Antimicrobial and Cytotoxic Alkanoyl Imidazoles from a Marine Gammaproteobacterium Microbulbifer Species” (J Nat Prod, 2020).
pIC50: −log10 of the molar value.

Assays:
[1] = system: Staphylococcus aureus; test: Antibacterial activity against Staphylococcus aureus FDA209P JC-1 assessed as reduction in microbial growth after 20 hrs by liquid microculture method; assay type: functional; conditions: FDA209P JC-1, 20 h
Summary of the method: (§1)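 Broth microdilution MIC: twofold serial dilutions of compound were made across the plate, with the solvent vehicle kept at 0.5% of the final culture volume. The inoculum came from a log-phase culture. Plates were incubated at 37 °C for 20 h and growth was read as absorbance at 650 nm, in triplicate. Kanamycin sulfate was the reference drug.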

[2] = system: P388; test: Cytotoxicity against mouse P388 cells assessed as reduction in cell viability after 72 hrs by XTT assay; assay type: functional, cell-based; conditions: P388, 72 h
Summary of the method: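 P388 cells were grown in RPMI-1640 with L-glutamine, 10% FBS and 0.1 mg/mL gentamicin sulfate. They were seeded in 96-well round-bottom plates and exposed to compound in 200 μL cultures for 72 h at 37 °C under 5% CO2. Medium containing XTT (1 mg/mL) and PMS (40 μg/mL) was then added for 4 h, the medium was aspirated, and formazan was read at 450 nm. Growth inhibition was calculated per concentration, with doxorubicin as the reference.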

[3] = system: Trichophyton rubrum; test: Antifungal activity against Trichophyton rubrum NBRC5467 assessed as reduction in microbial growth after 20 hrs by liquid microculture method; assay type: functional; conditions: NBRC5467, 20 h
Summary of the method: (§2)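 Antifungal MIC by twofold serial dilution in microplates: vehicle at 0.5% of final volume, inoculum from a log-phase culture, incubation at 25 °C. Growth was read as absorbance at 650 nm in triplicate. Amphotericin B was the reference drug.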

[4] = system: Candida albicans; test: Antifungal activity against Candida albicans NBRC0197 assessed as reduction in microbial growth after 20 hrs by liquid microculture method; assay type: functional; conditions: NBRC0197, 20 h; summary of the method: as §2
[5] = system: Escherichia coli; test: Antibacterial activity against Escherichia coli NIHJ JC-2 assessed as reduction in microbial growth after 20 hrs by liquid microculture method; assay type: functional; conditions: NIHJ JC-2, 20 h; summary of the method: as §1
[6] = system: Colletotrichum gloeosporioides; test: Antifungal activity against Glomerella cingulata NBRC5907 assessed as reduction in microbial growth after 20 hrs by liquid microculture method; assay type: functional; conditions: NBRC5907, 20 h; summary of the method: as §2
[7] = system: Kocuria rhizophila; test: Antibacterial activity against Kocuria rhizophila ATCC9341 assessed as reduction in microbial growth after 20 hrs by liquid microculture method; assay type: functional; conditions: ATCC9341, 20 h; summary of the method: as §1
[8] = system: Agrobacterium tumefaciens; test: Antibacterial activity against Rhizobium radiobacter NBRC14554 assessed as reduction in microbial growth after 20 hrs by liquid microculture method; assay type: functional; conditions: NBRC14554, 20 h
Summary of the method: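 Broth microdilution MIC: twofold serial compound dilutions, vehicle at 0.5% of final volume, log-phase inoculum. Incubated at 37 °C for 20 h, with absorbance read at 650 nm in triplicate. Sulfamethoxazole was the reference drug.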

[9] = system: Tenacibaculum maritimum; test: Antibacterial activity against Tenacibaculum maritimum NBRC16015 assessed as reduction in microbial growth after 20 hrs by liquid microculture method; assay type: functional; conditions: NBRC16015, 20 h
Summary of the method: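 Twofold serial-dilution microculture MIC: vehicle at 0.5% of final volume, log-phase inoculum, incubation at 24 °C. Growth was read as absorbance at 650 nm in triplicate. Sulfamethoxazole was the reference drug.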

Q: CC(C)CCCCCCC(=O)c1c[nH]cn1 was tested. Which MIC [1] did it give?
A: 3.12 µg/mL

Q: And the pIC50 [2]?
A: 5.15

Q: What about the MIC [3] of the same compound?
A: 3.12 µg/mL

Q: What about the MIC [4] of the same compound?
A: 6.25 µg/mL

Q: What about the MIC [5] of the same compound?
A: > 100 µg/mL

Q: What about the MIC [6] of the same compound?
A: 3.12 µg/mL

Q: What about the MIC [7] of the same compound?
A: 1.56 µg/mL

Q: And the MIC [8]?
A: > 100 µg/mL

Q: And the MIC [9]?
A: 12.5 µg/mL

Q: With CCCCCCCCCC(=O)c1c[nH]cn1 as the compound, how does the MIC [1] read?
A: 1.56 µg/mL

Q: And the pIC50 [2]?
A: 5.24

Q: What about the MIC [3] of the same compound?
A: 1.56 µg/mL

Q: What about the MIC [4] of the same compound?
A: 12.5 µg/mL

Q: And the MIC [5]?
A: > 100 µg/mL

Q: What about the MIC [6] of the same compound?
A: 1.56 µg/mL

Q: What about the MIC [7] of the same compound?
A: 0.78 µg/mL

Q: And the MIC [8]?
A: > 100 µg/mL

Q: What about the MIC [9] of the same compound?
A: 6.25 µg/mL

Q: Which results are given for CCC(C)CCCCCCC(=O)c1c[nH]cn1 (racemic)?
A: MIC [1]: 1.56 µg/mL; pIC50 [2]: 5.30; MIC [3]: 0.78 µg/mL; MIC [4]: 6.25 µg/mL; MIC [5]: > 100 µg/mL; MIC [6]: 1.56 µg/mL; MIC [7]: 0.78 µg/mL; MIC [8]: > 100 µg/mL; MIC [9]: 3.12 µg/mL
